{"source": "ChEMBL document CHEMBL1151814", "about": "“Ambuic acid and torreyanic acid derivatives from the endolichenic fungus Pestalotiopsis sp” (J Nat Prod, 2009)", "format_in_all_cases": "functional, organism-based", "key": {"[1]": {"tested_on": "Staphylococcus aureus", "assay": "Antibacterial activity against Staphylococcus aureus ATCC 6538 after 24 hrs by NCCLS method", "conditions": "ATCC 6538, 24 h", "method_in_brief": "(§1)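 Bacteria grown on Mueller-Hinton agar; inoculum from broth culture at 37 °C for 24 h, final suspension 10^6 cells/mL in MHB. Serial dilutions from 10 mg/mL DMSO stock, tested in triplicate per NCCLS recommendations. Absorbance read at 595 nm after incubation. Inhibition rate plotted against concentration to give IC50. Controls were antimicrobial peptide AMP and streptomycin.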"}, "[2]": {"tested_on": "Aspergillus fumigatus", "assay": "Antifungal activity against Aspergillus fumigatus ATCC 10894 after 48 hrs by NCCLS method", "method_in_brief": "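Mould grown on potato dextrose agar; inoculum from broth culture at 28 °C for 48 h, final 10^4 mycelial fragments/mL in PDB. Compounds serially diluted from 10 mg/mL DMSO stock, triplicate wells per NCCLS. Absorbance at 595 nm after incubation; IC50 from inhibition rate plotted versus concentration. Fluconazole positive control.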"}, "[3]": {"tested_on": "Escherichia coli", "assay": "Antibacterial activity against Escherichia coli CGMCC 1.2340 after 24 hrs by NCCLS method", "conditions": "CGMCC 1.2340, 24 h", "method_in_brief": "as §1"}, "[4]": {"tested_on": "Candida albicans", "assay": "Antifungal activity against Candida albicans ATCC 10231 after 48 hrs by NCCLS method", "conditions": "ATCC 10231, 48 h", "method_in_brief": "(§2)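 Yeasts grown on Sabouraud dextrose agar; inoculum from broth culture at 28 °C for 48 h, final suspension 10^5 cells/mL in SDB. Serial dilutions from 10 mg/mL DMSO stock in triplicate per NCCLS. A595 read after incubation; IC50 derived from inhibition rate versus concentration plot. Fluconazole served as positive control.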"}, "[5]": {"tested_on": "Geotrichum candidum", "assay": "Antifungal activity against Geotrichum candidum AS2.498 after 48 hrs by NCCLS method", "conditions": "AS2.498, 48 h", "method_in_brief": "as §2"}, "[6]": {"tested_on": "Streptococcus pneumoniae", "assay": "Antibacterial activity against Streptococcus pneumoniae CGMCC 1.1692 after 24 hrs by NCCLS method", "conditions": "CGMCC 1.1692, 24 h", "method_in_brief": "as §1"}}, "note": "Activity calls are given as the source filed them. No cut-off for these calls is given here."}
{"smiles": "CCCCC/C=C/C1=C(COC(C)=O)[C@@H](O)[C@H]2O[C@@]2(C/C=C(\\C)C(=O)O)C1=O", "values": [{"measurement": "IC50", "setting": "[1]", "result": 27.8, "unit": "µM"}, {"measurement": "Activity", "setting": "[2]", "result": "inactive"}]}
{"smiles": "CCC/C=C/C=C/C1=C(CO)[C@@H](O)[C@H]2O[C@@]2(C/C=C(\\C)C(=O)O)C1=O", "values": [{"measurement": "IC50", "setting": "[1]", "result": "> 50", "unit": "µM"}, {"measurement": "Activity", "setting": "[2]", "result": "inactive"}, {"measurement": "IC50", "setting": "[3]", "result": "> 50", "unit": "µM"}, {"measurement": "IC50", "setting": "[4]", "result": "> 50", "unit": "µM"}, {"measurement": "IC50", "setting": "[5]", "result": "> 50", "unit": "µM"}, {"measurement": "IC50", "setting": "[6]", "result": "> 50", "unit": "µM"}]}
{"smiles": "CCCCCCCC1=C(CO)[C@@H](O)[C@H]2O[C@@]2(C/C=C(\\C)C(=O)O)C1=O", "values": [{"measurement": "IC50", "setting": "[1]", "result": "> 50", "unit": "µM"}, {"measurement": "Activity", "setting": "[2]", "result": "inactive"}, {"measurement": "IC50", "setting": "[3]", "result": "> 50", "unit": "µM"}, {"measurement": "IC50", "setting": "[4]", "result": "> 50", "unit": "µM"}, {"measurement": "IC50", "setting": "[5]", "result": "> 50", "unit": "µM"}, {"measurement": "IC50", "setting": "[6]", "result": "> 50", "unit": "µM"}]}
{"smiles": "CCCCC/C=C/C1=C(CO)[C@H](O)[C@H]2O[C@@]2(C/C=C(\\C)C(=O)O)C1=O", "note": "[AMBUIC ACID]", "values": [{"measurement": "IC50", "setting": "[1]", "result": 43.9, "unit": "µM"}, {"measurement": "Activity", "setting": "[2]", "result": "inactive"}]}
{"smiles": "CCC(=O)CC/C=C/C1=C(CO)[C@@H](O)[C@H]2O[C@@]2(C/C=C(\\C)C(=O)O)C1=O", "values": [{"measurement": "IC50", "setting": "[1]", "result": "> 50", "unit": "µM"}, {"measurement": "Activity", "setting": "[2]", "result": "inactive"}, {"measurement": "IC50", "setting": "[3]", "result": "> 50", "unit": "µM"}, {"measurement": "IC50", "setting": "[4]", "result": "> 50", "unit": "µM"}, {"measurement": "IC50", "setting": "[5]", "result": "> 50", "unit": "µM"}, {"measurement": "IC50", "setting": "[6]", "result": "> 50", "unit": "µM"}]}
{"smiles": "CCCCC/C=C/C1=C(CO)C(=O)C[C@](O)(C/C=C(\\C)C(=O)O)[C@H]1O", "values": [{"measurement": "IC50", "setting": "[1]", "result": "> 50", "unit": "µM"}, {"measurement": "Activity", "setting": "[2]", "result": "inactive"}, {"measurement": "IC50", "setting": "[3]", "result": "> 50", "unit": "µM"}, {"measurement": "IC50", "setting": "[4]", "result": "> 50", "unit": "µM"}, {"measurement": "IC50", "setting": "[5]", "result": "> 50", "unit": "µM"}, {"measurement": "IC50", "setting": "[6]", "result": "> 50", "unit": "µM"}]}
{"smiles": "CCCCCC1O[C@H]2C3=C(C(=O)[C@@]4(C/C=C(\\C)C(=O)O)OC4[C@H]3O)C1C1C(CCCCC)OC=C3C(=O)C4O[C@]4(C/C=C(\\C)C(=O)O)C(=O)C312", "note": "(stereo not given in full)", "values": [{"measurement": "IC50", "setting": "[1]", "result": "> 50", "unit": "µM"}, {"measurement": "Activity", "setting": "[2]", "result": "inactive"}, {"measurement": "IC50", "setting": "[3]", "result": "> 50", "unit": "µM"}, {"measurement": "IC50", "setting": "[4]", "result": "> 50", "unit": "µM"}, {"measurement": "IC50", "setting": "[5]", "result": "> 50", "unit": "µM"}, {"measurement": "IC50", "setting": "[6]", "result": "> 50", "unit": "µM"}]}
{"smiles": "CCCCC/C=C/C1=C2COC(C)(C)O[C@H]2[C@H]2O[C@@]2(C/C=C(\\C)C(=O)O)C1=O", "values": [{"measurement": "IC50", "setting": "[1]", "result": "> 50", "unit": "µM"}, {"measurement": "Activity", "setting": "[2]", "result": "inactive"}, {"measurement": "IC50", "setting": "[3]", "result": "> 50", "unit": "µM"}, {"measurement": "IC50", "setting": "[4]", "result": "> 50", "unit": "µM"}, {"measurement": "IC50", "setting": "[5]", "result": "> 50", "unit": "µM"}, {"measurement": "IC50", "setting": "[6]", "result": "> 50", "unit": "µM"}]}
